Series [1] has as its system MDA-MB-231. Briefly: Antiproliferative activity against human MDA-MB-231 cells after 72 hrs by CellTiter-Glo luminescent assay. Format: functional, cell-based. Particulars: MDA-MB-231, 72 h. The gist of the method: (§1)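 Cells seeded at 2 x 10⁴/well, rested 24 h, then exposed to increasing concentrations or DMSO vehicle for 72 h. MDA-MB-231 grown in RPMI 1640 with 10% FCS; U2OS grown in DMEM + GlutaMAX with 10% FCS; both at 37°C, 5% CO₂. Viable cells read by ATP luminescence, triplicate wells. IC₅₀ from fitted dose-response curves, mean ± SD of at least 3 independent experiments.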
(In general: In ATP-based viability assays light output follows the ATP content of the culture.)

For series [2], the system named is U2OS. Briefly: Antiproliferative activity against human U2OS cells after 72 hrs by CellTiter-Glo luminescent assay. The class given is functional, cell-based. The gist of the method: as §1
Series [3] in a line: Aqueous solubility of the compound. The class given is physicochemical. The settings on record: buffer.
Series [4] can be described thus: Stability in rat plasma assessed as compound remaining at 1 uM after 120 mins by LC-MS/MS method. The class given is ADME, cell-free. The settings on record: read-out: Stability. The gist of the method: (§2)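 Rat or mouse plasma, pH adjusted to 7.4 if needed, spiked with compound at 1 µM (2.5% final DMSO) at 37 °C. Stopped at 0, 15, 30, 60 and 120 min with methanol containing internal standard. Parent measured by LC-MS/MS peak-area ratio and expressed as percent remaining relative to 0 min.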

Series [5] is described as follows: Stability in mouse plasma assessed as compound remaining at 1 uM after 120 mins by LC-MS/MS method. Format: ADME, cell-free. Particulars: read-out: Stability. The gist of the method: as §2
Series [6] in a line: Stability in simulated gastric fluid at pH 1.2 assessed as compound remaining at 1 uM after 120 mins by LC-MS/MS method. The procedure, abridged:
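Simulated gastric fluid (HCl, NaCl, pepsin; pH 1.2), compound at 1 μM with 2.5% final DMSO, 37 °C. Quenched at 0, 15, 30, 60 and 120 min with methanol containing internal standard. Parent quantified by LC-MS/MS peak-area ratio and expressed as percent remaining versus 0 min.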

A short description of series [7]: Fraction unbound in rat plasma at 5 uM by LC-MS/MS method. Format: ADME, cell-free. The gist of the method:
(§3)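 Equilibrium dialysis across a semi-permeable membrane, buffer (pH 7.4) on one side and 100% species-specific plasma on the other. Test compound at 5 μM with 0.5% final DMSO, 37 °C. Both sides sampled at equilibrium and quantified by LC-MS/MS against matrix-matched standard curves. %fu from duplicate incubations, with a control compound in each run.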

Series [8] in a line: Fraction unbound in mouse plasma at 5 uM by LC-MS/MS method. Format: ADME, cell-free. The procedure, abridged: as §3
The nature of series [9]: Intrinsic clearance in Sprague-Dawley rat liver microsomes assessed per mg protein at 3 uM preincubated for 45 mins followed by NADPH addition by LC-MS/MS method.
A short description of series [10]: Thermodynamic solubility of the compound in phosphate buffered saline at pH 7.4 at 1 mg sonicated for 10 mins measured after 12 hrs by HPLC method. Format: physicochemical. The settings on record: read-out: Therm_solubility. The gist of the method:
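Centrifuged until clear, and supernatant analysed by HPLC at 254 nm. Concentration derived from a linear (Y = aX) calibration of MeCN dilutions at 10–100 µg/mL. Measured at 22 °C.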

Series [11] is described as follows: Stability of the compound in PEG400 using liquid sample at 5 mg/ml at 5 degC after 30 days by UV-HPLC method. Format: physicochemical. The settings on record: 720 h.
Series [12] in a line: Stability of the compound in PEG400 using liquid sample at 5 mg/ml at 25 degC after 30 days by UV-HPLC method. The class given is physicochemical. Particulars: 720 h.
Series [13] can be described thus: Stability of the compound in polysorbate80/poloxamer188 formulation using liquid sample at 1 mg/ml at 5 degC after 30 days by UV-HPLC method. Format: physicochemical. The settings on record: 720 h. The gist of the method:
(§4)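 Intravenous-type dosage solution: API at 1 mg/mL in water for injection containing polysorbate 80 and poloxamer 188 (5 mg/mL each). API dissolved in the surfactants at 70–80 °C, hot water added slowly, then cooled to ambient. Stored at 5 or 25 °C; stability followed by HPLC over 30 days.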

Series [14] in a line: Stability of the compound in polysorbate80/poloxamer188 formulation using liquid sample at 1 mg/ml at 25 degC after 30 days by UV-HPLC method. Particulars: 720 h. Format: physicochemical. The procedure, abridged:
as §4

Series [15] can be described thus: Stability of the compound in PEG8000 formulation using solid sample at 5 mg/ml at 5 degC after 30 days by UV-HPLC method. Format: physicochemical. The settings on record: 720 h. The procedure, abridged: (§5)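 Solid tablets cast from hot melt: API dissolved in melted PEG8000 at 90–100 °C with stirring, or first dissolved in PEG400 and then mixed into melted PEG8000, giving a formulation containing 10% PEG400. Stored at 5 or 25 °C, degradation assessed by HPLC over 30 days, with one reading at 33 days.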

Series [16] can be described thus: Stability of the compound in PEG8000 formulation using solid sample at 5 mg/ml at 25 degC after 33 days by UV-HPLC method. The class given is physicochemical. Particulars: 792 h. The gist of the method:
as §5

Series [17] concerns U2OS. Briefly: Cell cycle arrest in human U2OS cells assessed as accumulation at G2/M phase after 24 hrs by propidium iodide staining based flow cytometric method. The class given is functional. The gist of the method:
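Exponentially growing U2OS cells treated 24 h with compound or DMSO vehicle. Cells collected, PBS-washed and fixed in ice-cold 70% methanol. About 1 million cells stained 30 min at 37 °C with propidium iodide (1%) plus RNase A (2.5%) in PBS, then analysed by flow cytometry. Phase percentages given as mean ± SD of two independent experiments.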
(In flow cytometry, cells or beads pass a laser one at a time.)

Series [18] in a line: Intrinsic clearance in CD1 mouse liver microsomes assessed per mg protein at 3 uM preincubated for 45 mins followed by NADPH addition by LC-MS/MS method. (Microsomes from liver hold many membrane-bound enzymes, among them those of drug oxidation.)
The nature of series [19]: Stability of the compound in PEG400 using liquid sample at 10 mg/ml at 5 degC after 30 days by UV-HPLC method. Format: physicochemical. The settings on record: 720 h. The procedure, abridged: (§6)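 API dissolved in PEG400 at 70–80 °C with vortexing to a clear solution at 10 mg/mL. Stored at 5 or 25 °C and checked for degradation by HPLC over 30 days.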
The nature of series [20]: Stability of the compound in PEG400 using liquid sample at 10 mg/ml at 25 degC after 30 days by UV-HPLC method. The class given is physicochemical. Particulars: 720 h. The procedure, abridged: as §6
Series [21] in a line: Stability of the compound in PEG8000/10% PEG400 formulation using solid sample at 5 mg/ml at 5 degC after 30 days by UV-HPLC method. Format: physicochemical. The settings on record: 720 h. The procedure, abridged: as §5
The nature of series [22]: Stability of the compound in PEG8000/10% PEG400 formulation using solid sample assessed as compound degradation at 5 mg/ml at 25 degC after 33 days by UV-HPLC method. The class given is physicochemical. The settings on record: read-out: Drug degradation. The gist of the method:
as §5

Converted amounts (≈) assume the structure as drawn.

As to `COc1cc(OC)c2c(c1Cl)O[C@]1(C2=O)C(O[C@@H](C)c2ccccc2)=CC(=O)C[C@H]1C`, the IC50 in [1] came to 7100 nM; in series [2] it was 1600 nM. Further, the solubility entry in series [3] was “Insoluble”.

With `COc1cc(OC)c2c(c1Cl)O[C@]1(C2=O)C(OCc2ccc(C)cc2)=CC(=O)C[C@H]1C`, the IC50 in series [1] was 1700 nM; in series [2], 1300 nM. The remaining at 2 h, 1 µM in series [4] stood at 89%; in series [5], 102%. In series [6], the Stability is 68%. Moreover, the fraction unbound at 5 µM in series [7] and in series [8] was 0.018 each time. Besides, the CLH in [9] was 60.2 mL/min.

For the compound `COc1cc(OC)c2c(c1Cl)O[C@]1(C2=O)C(OCc2ccccc2)=C/C(=N/O)C[C@H]1C`, the IC50 in series [1] is 1400 nM; in [2] it was 1200 nM. Moreover, the remaining at 2 h, 1 µM in series [4] is 102%; in series [5] it was 87%. Also, the Stability in [6] is 81%; in series [11], “Stable”; in series [12], “Stable”; in series [13] it was “Stable”; in series [14], “Stable”; in series [15], “Stable”. Besides, the Stability entry in series [16] was “Stable”. Further, the fraction unbound at 5 µM in series [7] was found to be 0.014; in series [8], 0.043. Besides, the solubility thermodynamic at 12 h in series [10] came to 3 µg/mL (≈ 6.76 µM). For the same compound, the CLH in series [9] was 59.1 mL/min.

In the case of `COc1cc(OC)c2c(c1Cl)O[C@]1(C2=O)C(N(C)Cc2ccccc2)=CC(=O)C[C@H]1C`, the IC50 in series [1] came to 3500 nM; in series [2], 1900 nM. Also, the remaining at 2 h, 1 µM in [4] is 106%; in series [5] it was 104%. Further, in series [6], the Stability was 15%. Also, the free fraction (fraction unbound) at 5 µM in [7] was 0.06; in [8], 0.087.

Consider `COC1=CC(=O)C[C@@H](C)[C@]12Oc1c(Cl)c(OC)cc(OC)c1C2=O` [GRISEOFULVIN], for which the remaining at 2 h, 1 µM in series [4] and in series [5] was 107% throughout. In addition, the Stability in [6] was 73%. Moreover, the figures for the fraction unbound at 5 µM in [7] and in series [8] were 0.216 and 0.427, respectively. The Activity entry in [17] is “Dose-dependent effect”.

Regarding `COc1cc(OC)c2c(c1Cl)O[C@]1(C2=O)C(O[C@H](C)c2ccccc2)=CC(=O)C[C@H]1C`, the values for the IC50 in [1] and in series [2] were 17100 nM and 13700 nM, respectively. For the same compound, in series [3], the solubility result is “Insoluble”.

Take `COc1cc(OC)c2c(c1Cl)O[C@]1(C2=O)C(OCc2ccc(F)cc2)=CC(=O)C[C@H]1C`: the CLH in [18] stood at 17.4 mL/min; in series [9], 30.7 mL/min.

For `COc1cc(OC)c2c(c1Cl)O[C@]1(C2=O)C(NCc2ccc(C)cc2)=CC(=O)C[C@H]1C`, the IC50 worked out at 8200 nM in series [1] and 6900 nM in series [2]. In addition, the values for the remaining at 2 h, 1 µM in series [4] and in [5] were 111% and 107%, respectively. The Stability in series [6] is 54%. The fraction unbound at 5 µM in series [7] was determined as 0.055; in series [8], 0.11.

As for `COc1cc(OC)c2c(c1Cl)O[C@]1(C2=O)C(OCc2ccccc2)=CC(=O)C[C@H]1C`, the IC50 in series [1] is 1700 nM; in [2] it was 1300 nM. The remaining at 2 h, 1 µM in [4] was determined as 101%; in series [5] it was 91%. The Stability was 62% in series [6]; “Stable” in series [19]; “Stable” in series [20]; “Stable” in series [21]; “Unstable” in series [14]. The results for the fraction unbound at 5 µM in [7] and in [8] were 0.027 and 0.112, respectively. The solubility thermodynamic at 12 h in series [10] turned out to be 0.3 µg/mL (≈ 0.7 µM). In addition, the degraded at 792 h, 5 mg/ml in [22] came to 4%. Moreover, the CLH in series [9] turned out to be 45 mL/min.

With `COc1cc(OC)c2c(c1Cl)O[C@]1(C2=O)C(NCc2ccc(F)cc2)=CC(=O)C[C@H]1C`, the IC50 in [1] is 5200 nM; in series [2] it was 2600 nM. The remaining at 2 h, 1 µM in series [4] amounted to 92%; in [5], 108%. Also, the Stability in series [6] is 54%. Moreover, the fraction unbound at 5 µM in [7] was found to be 0.094; in series [8], 0.132.

On to `COc1cc(OC)c2c(c1Cl)O[C@]1(C2=O)C(NCc2ccccc2)=CC(=O)C[C@H]1C`, for which the IC50 in [1] worked out at 3200 nM; in [2] it was 2100 nM. In addition, the figures for the remaining at 2 h, 1 µM in series [4] and in series [5] were 116% and 117%, respectively. In addition, the Stability in series [6] was 52%; in series [11], “Stable”; in series [12], “Stable”; in series [13], “Stable”; in [14] it was “Unstable”; in series [15] it was “Stable”. Besides, the Stability result in series [16] is recorded as “Stable”. The fraction unbound at 5 µM in series [7] turned out to be 0.111; in [8], 0.141. For the same compound, the solubility thermodynamic at 12 h in series [10] is 62 µg/mL (≈ 145 µM). Further, in series [17], the Activity entry was “Dose-dependent effect”. Moreover, the CLH in series [9] was 28 mL/min.

The term IC50 denotes the concentration at which inhibition is half-maximal. A higher IC50 goes with a need for much substance. As a reminder, the fraction unbound is the share of the substance not bound to proteins or other matrix. A low value points to little free substance.
